What all share (format): functional
The subject of test [1] is Radical scavenging activity. Briefly: Antioxidant activity assessed as DPPH radical scavenging activity. In general terms: Loss of DPPH colour is used to gauge radical scavenging.
Test [2] is described as follows: Antioxidant activity assessed as trolox equivalents of ABTS radical scavenging activity at 40 mins by TEAC assay. An outline of the steps:
(§1)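 ABTS•+ scavenging run per an earlier published method. Standard curve built from six 1:2 serial dilutions of a 500 μg/mL stock solution. Activity expressed as Trolox equivalent antioxidant capacity (TEAC), read at 5 min intervals from 0 to 40 min after starting incubation with the radical. Seven technical replicates.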

Test [3] can be described thus: Antioxidant activity assessed as trolox equivalents of ABTS radical scavenging activity at 30 mins by TEAC assay. In a few lines: as §1
A short description of test [4]: Antioxidant activity assessed as trolox equivalents of ABTS radical scavenging activity at 35 mins by TEAC assay. In a few lines:
as §1

Test [5] in a line: Antioxidant activity assessed as trolox equivalents of ABTS radical scavenging activity at 25 mins by TEAC assay. An outline of the steps:
as §1

Test [6] is described as follows: Antioxidant activity assessed as trolox equivalents of ABTS radical scavenging activity at 20 mins by TEAC assay. In a few lines: as §1
Test [7] is described as follows: Antioxidant activity assessed as trolox equivalents of ABTS radical scavenging activity at 15 mins by TEAC assay. In a few lines:
as §1

Test [8] can be described thus: Antioxidant activity assessed as trolox equivalents of ABTS radical scavenging activity at 5 mins by TEAC assay. An outline of the steps: as §1
A short description of test [9]: Antioxidant activity assessed as trolox equivalents of ABTS radical scavenging activity at 10 mins by TEAC assay. In a few lines:
as §1

A short description of test [10]: Antioxidant activity assessed as trolox equivalents of ABTS radical scavenging activity at 0 min by TEAC assay. In a few lines: as §1

The source made the active and inactive calls. The rule behind the calls is not given here.

As for `O=C(/C=C/c1ccc(O[C@@H]2O[C@H](COC(=O)[C@]3(O)C[C@@H](O)[C@@H](O)[C@H](OC(=O)/C=C/c4ccc(O)c(O)c4)C3)[C@@H](O)[C@H](O)[C@H]2O)c(O)c1)O[C@@H]1C[C@](O)(C(=O)O)C[C@@H](O)[C@H]1O`, the outcome in [1] was Active. Moreover, the Activity was determined as 3.89 in [2]; 3.71 in [3]; 3.81 in [4]; 3.73 in [5]; 3.64 in test [6]; 3.18 in [7]. Besides, the Activity came to 2.71 in test [8], 3.01 in test [9] and 1.51 in [10].
In the case of `O=C(/C=C/c1ccc(O)c(O)c1)O[C@@H]1C[C@](O)(C(=O)O)C[C@@H](O)[C@H]1O`, the outcome in test [1] was Active. In addition, the Activity in test [2] came out at 2.56; in [3] it was 2.42; in test [4], 2.5; in [5], 2.49; in [6], 2.26; in test [7], 2.1. Further, the Activity in test [8] is 1.61; in [9], 1.85; in test [10], -0.31.
With `O=C(O)CC(=O)O[C@@H]1C[C@@](O)(C(=O)O)C[C@@H](OC(=O)/C=C/c2ccc(O[C@@H]3O[C@H](COC(=O)[C@]4(O)C[C@@H](O)[C@@H](O)[C@H](OC(=O)/C=C/c5ccc(O)c(O)c5)C4)[C@@H](O)[C@H](O)[C@H]3O)c(O)c2)[C@@H]1O`, the outcome in test [1] was Active. The Activity in test [2] amounted to 2.56; in test [3], 2.42; in test [4] it was 2.5; in [5], 2.49; in test [6], 2.26; in [7], 2.1. Besides, the Activity was 1.61 in test [8], 1.85 in test [9] and -0.31 in [10].

The values above are taken from ChEMBL document CHEMBL2203259, “Antioxidant glucosylated caffeoylquinic acid derivatives in the invasive tropical soda apple, Solanum viarum” (J Nat Prod, 2012).
